Assay outcomes from PubChem BioAssay.
Most compounds without a hit are left out; they make up all but 1.5% or so of the library.
APJ antag: APJ receptor antagonism; inhibition, % at 20 µM; hit rate 0.32% among 330,000; CHO-K1 APJ beta-arrestin complementation, luminescence;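 active means inhibition above about 40% at 20 µM, limit read from the data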;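 further: cells challenged with 10 nM apelin-13 agonist together with compound; plate controls were apelin-13 plus DMSO wells for no effect and DMSO wells lacking apelin-13 for full effect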
CCR6 antag: CCR6 (human) receptor antagonism. CHO-K1 CCR6 PathHunter beta-arrestin, luminescence, CCL20-stimulated. inhibition, % at 20 µM. hit rate 0.49% among 340,000. AID 493098;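 active means compounds whose inhibition of the agonist-driven luminescence signal at 20 µM reaches about 50%, limit read from the data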;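 further: cells stimulated with CCL20 at 14 nM final; plate controls were DMSO with CCL20 for no effect and DMSO without agonist for full effect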
Target sequence (P51684 whole entry, looked up): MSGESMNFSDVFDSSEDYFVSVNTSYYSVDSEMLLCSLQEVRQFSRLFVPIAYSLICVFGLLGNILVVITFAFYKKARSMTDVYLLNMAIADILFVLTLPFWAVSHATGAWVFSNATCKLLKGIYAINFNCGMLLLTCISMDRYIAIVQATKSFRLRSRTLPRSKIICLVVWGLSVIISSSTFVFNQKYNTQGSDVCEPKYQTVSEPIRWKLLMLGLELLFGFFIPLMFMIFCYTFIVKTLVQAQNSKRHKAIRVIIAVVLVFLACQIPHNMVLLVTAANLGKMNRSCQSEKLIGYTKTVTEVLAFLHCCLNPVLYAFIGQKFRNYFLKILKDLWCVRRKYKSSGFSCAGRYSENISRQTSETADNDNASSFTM
EBI2 block: EBI2 (human) antagonism; P32249; EBI2 beta-arrestin recruitment, luminescence, 7a,25-OHC stimulated; inhibition, % at 5 µM; hit rate 0.81% among 360,000; in the data active means inhibition above about 38%;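 further: enzyme fragment complementation signal reports receptor beta-arrestin coupling in cells; 0% = agonist plus DMSO wells and 100% = wells without agonist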
CXCR6 block: CXCR6 (human) receptor inhibition; O00574; hit rate 0.36% among 360,000; CHO-K1 PathHunter CXCR6 beta-arrestin, luminescence; inhibition, % at 20 µM; in the data active means inhibition above about 34%, passing the limit was not always enough;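 further: antagonist mode with CXCL16 agonist at 10 nM final; 0% = 10 nM CXCL16 with DMSO and 100% = unstimulated wells without agonist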
Target sequence (O00574 whole entry, looked up): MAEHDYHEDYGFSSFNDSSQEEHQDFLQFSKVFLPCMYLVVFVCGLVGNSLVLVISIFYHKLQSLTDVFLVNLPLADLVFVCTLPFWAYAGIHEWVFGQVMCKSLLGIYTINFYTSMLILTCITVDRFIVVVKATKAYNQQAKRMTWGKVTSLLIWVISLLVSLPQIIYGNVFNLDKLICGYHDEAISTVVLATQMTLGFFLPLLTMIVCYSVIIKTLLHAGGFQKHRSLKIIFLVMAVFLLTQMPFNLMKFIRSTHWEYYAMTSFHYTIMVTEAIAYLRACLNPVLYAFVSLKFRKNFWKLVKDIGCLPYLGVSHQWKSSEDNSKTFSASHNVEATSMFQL
APJ ag: activates the human apelin receptor APJ | P35414 | CHO-K1 APJ PathHunter beta-arrestin, luminescence; 0% DMSO wells, 100% apelin | activation, % at 20 µM | hit rate 0.11% among 330,000 | AID 2520;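 active means activation more than six SD over the plate average, tested at 20 µM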;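 further: 0% = DMSO alone and 100% = apelin-13 at 10 nM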
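Test system: CHO-K1 APJ beta-arrestin complementation cell line | Compound: Single test compound dose, 20 µM final, 1% DMSO | Incubation: Compound 90 min 25 °C, reagent 1 h | Measured by: beta-gal luminescence | Read-out basis: APJ–arrestin association signal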
EBI2 conf: EBI2 (human) antagonism, single concentration confirmation; AID 651997; inhibition, % at 5 µM; shares compounds with EBI2 block; EBI2 beta-arrestin luminescence, 7a,25-OHC antagonism; hit rate 29% among 2,400;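 active means inhibition of at least 50%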
EBI2 agonist: EBI2 agonism counter-screen; AID 652000; shares compounds with EBI2 block; 2,400 tested, under 10 active; EBI2-expressing cells, agonist mode, luminescence, 60 min; 0% vehicle, 100% 7α,25-dihydroxycholesterol control; activation, % at 5 µM;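 active means activation of at least 50%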
bGal counter: inhibits E. coli beta-galactosidase, counter-screen for EBI2 antagonists | shares compounds with EBI2 block | purified beta-galactosidase, luminescent Galacton Star, 15 min | hit rate 1% among 2,400 | inhibition, % at 5 µM;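 active means replicate-average signal at least 3 plate SD below neutral wells, shown as high inhibition, flagging enzyme-inhibiting false positives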;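 further: 0% = DMSO wells with enzyme and 100% = wells lacking enzyme; higher means stronger loss of beta-gal luminescence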
The depositor's hits bear a star; . = no result given.

SMILES	APJ antag	CCR6 antag	EBI2 block	CXCR6 block	APJ ag	EBI2 conf	EBI2 agonist	bGal counter
CCN(CC)S(=O)(=O)c1ccc2oc(C(=O)NC3CCCc4ccccc43)c(C)c2c1 (configuration not stated)	4.7	17.7	42.5*	8.2	-4.5	9.5	-1.8	-11.7
O=S(=O)(NC(=S)NC1CCCCC1)c1ccccc1	4.5	17.4	1.2	16.7	-4.3	.	.	.
O=C(CSC1CN(C(c2ccccc2)c2ccccc2)C1)N/N=C/c1ccccc1	-4.4	16.1	48.9*	11.0	-4.0	34.6	-0.8	-10.0
Clc1ccc2[nH]cc(-c3nnnn3-c3ccc4ccccc4c3)c2c1	-2.7	7.6	45.0*	-8.5	7.3	30.3	1.9	5.3
Cc1nc2cc(-c3ccc(Cl)cc3)nn2c(C)c1CCC(=O)NCc1ccco1	-14.6	4.9	49.7*	-7.4	-1.4	43.2	0.5	0.9
COc1ccc2cc(CNCCOCCOCCNCc3ccc4cc(OC)ccc4c3)ccc2c1	.	22.4	-26.2	-9.2	.	.	.	.
CC(NC(=O)/C=C/c1ccc(Br)cc1)c1ccccc1 (configuration not stated)	-11.5	5.2	44.4*	-10.7	0.6	23.9	-0.9	-14.3
COC(=O)c1cccc(NC(=O)c2ccc3c(c2)C(=O)N(Cc2cccnc2)C3=O)c1C	-15.4	8.5	6.8	-1.9	-4.2	.	.	.
C=C(C)CNC(=S)N/N=C1\CCCCc2ccccc21	9.5	47.5	9.1	31.2	-3.5	.	.	.
CC(=O)Nc1ccc(S(=O)(=O)N2CCC(C(=O)NCCc3c[nH]c4ccccc34)CC2)cc1	1.0	-0.6	49.0*	5.4	0.7	20.7	1.2	5.1
CCc1nc2ccc(C(=O)N3CCN(S(=O)(=O)CC)CC3)cn2c1N(C)Cc1cccs1	.	.	-5.5	1.8	.	.	.	.
COc1ccc2nc(C)cc(SCC(=O)NNC(=O)COc3ccccc3)c2c1	1.2	1.5	47.5*	-0.7	-0.6	20.2	-1.1	-5.8
CC(=O)c1nn(-c2ccc(Cl)cc2)cc1C(=O)c1ccc(C)cc1	14.3	2.3	87.7*	9.1	0.0	51.4*	0.7	9.4
Cc1ccc(SCC(=O)N2CCN(c3ccccn3)CC2)cc1	-9.7	-0.3	73.0*	0.8	-2.0	50.2*	2.7	4.0
Cc1cccc(C)c1-n1nnnc1C(c1ccnc2ccccc12)N1CCCC1 (configuration not stated)	.	.	6.0	7.9	.	.	.	.
COCCCn1c2nc3ccccc3nc2c2c(=O)n(Cc3ccc(Cl)cc3)cnc21	14.5	15.5	3.6	8.2	-0.9	.	.	.
COc1ccc(CNC(=O)C2CCN(C(=O)c3ccc(-c4ccccc4)cc3)CC2)cc1	-6.2	5.3	68.2*	7.1	-2.8	43.5	-0.7	-12.1
C=CCN1C(=S)CC(c2ccccc2)=Nc2ccccc21	10.9	16.9	6.2	4.7	-0.5	.	.	.
O=[N+]([O-])c1ccccc1N/N=C/c1ccccc1	11.9	27.2	-0.1	11.4	-3.0	.	.	.
O=C(COc1ccc(Br)cc1)c1ccc2c(c1)CCCC2	-8.0	30.6	75.2*	-3.3	3.5	35.5	1.7	2.5
CCN1C(=O)CS/C1=N\S(=O)(=O)c1ccc(Cl)cc1	-8.1	12.8	-1.0	-2.4	-5.5	.	.	.
CC(C)(C)c1ccc(C(=S)N2CCN(c3ccccc3)CC2)cc1	20.3	17.3	58.5*	6.5	-1.7	46.5	-2.3	-10.7
O=C(Cc1c(Cl)cccc1Cl)OCC(=O)N1CCN(C(=O)c2ccco2)CC1	12.6	8.3	3.8	1.2	-4.7	.	.	.
O=C(NCc1cccc(C(F)(F)F)c1)c1[nH]c(C(F)(F)F)nc1-c1ccccc1	.	.	-7.6	-2.2	.	.	.	.
Cc1ccc(CNC(=O)c2ccc(N3CCc4ccccc43)c([N+](=O)[O-])c2)cc1	27.7	30.7	37.4*	23.1	-4.1	19.1	-0.7	-5.8
SMILES	APJ antag	CCR6 antag	EBI2 block	CXCR6 block	APJ ag	EBI2 conf	EBI2 agonist	bGal counter
CCCCn1nnnc1C(c1cc2ccccc2o1)N1CCN(C/C=C/c2ccccc2)CC1 (configuration not stated)	.	.	61.9*	0.0	.	34.1	0.3	5.6
CCN(CC)C(=O)C1=C(C)N(Cc2ccccc2)C(=O)C(CC(=O)NCc2cccs2)C1 (configuration not stated)	.	.	-1.4	-4.2	.	.	.	.
CC1(C)N(O)CC(c2cccs2)=[N+]1[O-]	6.5	1.5	-5.9	-4.3	0.7	.	.	.
COC(=O)c1cc(NC(=O)c2cc3ccccc3o2)cc(C(=O)OC)c1	-23.0	10.0	5.2	10.7	1.1	.	.	.
O=C(c1ccc(Cl)c(Cl)c1)N1CCN(Cc2ccc3c(c2)OCO3)CC1	4.2	12.4	56.8*	-0.8	-2.2	47.8	0.3	-20.2
COc1ccc(/C(N)=N/OC(=O)CC2CCCCC2)cc1	12.6	10.1	2.8	-12.1	3.5	.	.	.
COC(=O)c1sccc1-n1cc2c(c1-c1ccccc1)c(=O)n(C)c(=O)n2C	.	.	-0.1	-3.3	.	.	.	.
CCOC(=O)c1ccc(Nc2cc(C)nc(-c3ccccc3)n2)cc1	-12.9	-8.9	56.7*	-2.1	2.2	48.7	0.2	14.0
Cc1ccc(OCC(=O)N2CCN(C(=O)c3ccco3)CC2)cc1	-14.4	10.1	52.2*	4.4	-4.3	23.2	3.0	7.0
O=C(Cn1ncc2c1-c1ccccc1OC2)N1CCN(c2ccccn2)CC1	7.4	5.4	3.3	-3.1	-3.5	.	.	.
O=C(/C=C/c1ccc(F)cc1)NC(=S)N1CCN(c2ccccn2)CC1	2.7	10.0	16.6	10.8	-3.5	.	.	.
O=C(Nc1ccc(N2CCN(C(=O)c3cccs3)CC2)cc1)c1ccco1	15.0	7.0	9.6	-5.7	1.3	.	.	.
Cn1ccnc1C(=O)c1cc(SCC(=O)NCc2ccccc2)nc2ccccc12	-14.1	4.3	44.1*	-6.3	-2.5	-6.9	1.1	3.0
Cn1c(CNC(=O)CCNC(=O)c2cccc(F)c2)cc(=O)n(C)c1=O	5.5	-17.6	5.8	-6.1	0.5	.	.	.
Cc1cccc(NCc2ccc(O)c3ncccc23)c1C	-1.5	0.9	-7.7	-0.5	-4.1	.	.	.
CCc1nc2ccccc2c(=O)n1/N=C/c1ccc(OC)cc1	10.5	7.7	11.8	3.7	1.0	.	.	.
